This passage reports Activity, inhibition and IC50 results from ChEMBL document CHEMBL1123184, “Thromboxane synthetase inhibitors and antihypertensive agents. 2. N-[(1H-imidazol-1-yl)alkyl]-1H-isoindole-1,3(2H)-diones and N-[(1H-1,2,4-triazol-1-yl)alkyl]-1H-isoindole-1,3(2H)-diones as unique antihypertensive agents” (J Med Chem, 1986).

pIC50: −log10 of the molar value. Active and inactive are the calls of the source.

One may read the inhibition as the share of the control response that was lost under treatment. Lower therefore signals a weak effect. A word on the pIC50: it is the IC50 on a negative log10 scale, so that one unit is a factor of ten.

The subject of experiment [1] is Rattus norvegicus. Kind of experiment: Compound was tested for the antihypertensive activity in rats, after peroral administration of 100 mg/kg for 2 days (no. of rats=2); I=Inactive. The experiment is classed as functional, organism-based. Also on record: dose 100 mg/kg. The essentials: (§1)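 Male 16-week-old Okamoto SHR (mean arterial pressure 170 ± 1.5 mmHg). Compound suspended in 2% preboiled starch (50 mg/mL) and given by gavage at 100 mg/kg, with 0.9% NaCl load 25 mL/kg. Second identical dose without saline 24 h later. Mean arterial pressure read 28 h after first dose. Active: one rat ≤116 mmHg or mean of two ≤122 mmHg.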

Experiment [2] deals with T1, Thromboxane-A synthase (Rattus norvegicus) (UniProt P49430).
T1 sequence (whole entry): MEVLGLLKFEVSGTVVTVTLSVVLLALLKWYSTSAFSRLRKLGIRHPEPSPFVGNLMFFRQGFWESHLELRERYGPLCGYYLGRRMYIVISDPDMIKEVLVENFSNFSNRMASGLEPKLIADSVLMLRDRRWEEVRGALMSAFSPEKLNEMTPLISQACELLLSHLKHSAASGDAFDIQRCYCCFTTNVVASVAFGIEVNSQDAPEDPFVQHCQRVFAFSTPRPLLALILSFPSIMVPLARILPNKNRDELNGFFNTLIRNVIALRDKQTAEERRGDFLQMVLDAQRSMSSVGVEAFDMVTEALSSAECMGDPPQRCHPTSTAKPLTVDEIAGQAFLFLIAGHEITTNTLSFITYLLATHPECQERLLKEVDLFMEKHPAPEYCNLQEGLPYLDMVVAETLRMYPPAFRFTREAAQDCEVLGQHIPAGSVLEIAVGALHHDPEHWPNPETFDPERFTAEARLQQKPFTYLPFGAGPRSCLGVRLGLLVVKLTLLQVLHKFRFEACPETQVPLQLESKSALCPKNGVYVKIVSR
Kind of experiment: Inhibition of thromboxane formation in platelets at a concentration of 10e-4 M. The experiment is classed as functional. An outline of the steps: (§2)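 SHR washed platelets (4.5–6.0 × 10^4/μL, Krebs phosphate pH 7.4) incubated 10 min at 37 °C with compound at 10^-4 M. Reaction stopped with citric acid on ice. TXB2 quantified by RIA, boiled-control blank subtracted, and percent inhibition of TXB2 formation calculated. Number of determinations given per value.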

Experiment [3] concerns Rattus norvegicus. Briefly: Compound was tested for the antihypertensive activity in rats, after peroral administration of 100 mg/kg; I=Inactive. It counts as functional, organism-based. More on the design: dose 100 mg/kg. An outline of the steps:
as §1

In experiment [4] the target is T2, Thromboxane-A synthase (Rattus norvegicus, UniProt P49430).
T2 sequence (P49430 whole entry): T1 sequence (whole entry)
Kind of experiment: (§3) Compound was tested for the inhibition of thromboxane synthetase. It counts as functional. An outline of the steps: (§4)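 Washed platelets from urethan-anesthetized SHR aged 19–24 weeks, in oxygenated Krebs phosphate buffer pH 7.4 at (4.5–6.0) × 10^4 platelets/μL. Incubated 10 min at 37 °C with compound, stopped with citric acid on ice. TXB2 measured by RIA; boiled-sample blank subtracted. IC50 read from percent inhibition vs log concentration plot; duplicate measurements.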

Experiment [5] deals with T1, Thromboxane-A synthase (Rattus norvegicus). Kind of experiment: Inhibition of thromboxane formation (thromboxane synthetase) in platelets at 10e-4 M. It counts as functional. The essentials:
as §2

The test system of experiment [6] is Rattus norvegicus. Kind of experiment: Compound was tested for the antihypertensive activity in rats, after peroral administration of 100 mg/kg; A=Active. More on the design: dose 100 mg/kg. It counts as functional, organism-based. The essentials:
as §1

Experiment [7] concerns the target T2, Thromboxane-A synthase. Described as §3. The essentials:
as §4

The test system of experiment [8] is Rattus norvegicus. Kind of experiment: Compound was tested for the antihypertensive activity in rats, after peroral administration of 100 mg/kg for 2 days (no. of rats=3); I=Inactive. The experiment is classed as functional, organism-based. Also on record: dose 100 mg/kg. The essentials: as §1
The subject of experiment [9] is Rattus norvegicus. Briefly: Compound was tested for the antihypertensive activity in rats, after peroral administration of 100 mg/kg for 2 days (no. of rats=2); A=Active. It counts as functional, organism-based. Also on record: dose 100 mg/kg. An outline of the steps:
as §1

The test system of experiment [10] is Rattus norvegicus. Kind of experiment: Compound was tested for the antihypertensive activity in rats, after peroral administration of 100 mg/kg for 2 days (no. of rats=3); A=Active. The experiment is classed as functional, organism-based. More on the design: dose 100 mg/kg. The essentials:
as §1

Experiment [11] has as its system Rattus norvegicus. Briefly: Compound was tested for the antihypertensive activity in rats, after peroral administration of 100 mg/kg for 2 days (no. of rats=4); I=Inactive. It counts as functional, organism-based. More on the design: dose 100 mg/kg. An outline of the steps:
as §1

For experiment [12], the system named is Rattus norvegicus. Kind of experiment: Compound was tested for the antihypertensive activity in rats, after peroral administration of 100 mg/kg for 2 days (no. of rats=2); a=Active. The experiment is classed as functional, organism-based. Also on record: dose 100 mg/kg. An outline of the steps: as §1

As for `Cc1cn(CCCN2C(=O)c3ccccc3C2=O)cn1`, in the experiment on Rattus norvegicus [1], the outcome was inactive. This compound gave an inhibition in experiment [2] of 68%.
With `O=C1c2ccc(Cl)c(Cl)c2C(=O)N1CCCn1ccnc1`, the outcome with Rattus norvegicus [3] was inactive. The pIC50 at Thromboxane-A synthase [4] was 6.40. Besides, the inhibition in experiment [5] is 100%.
Turning to `CC(CCn1ccnc1)N1C(=O)c2cccc(Br)c2C1=O` (stereo unspecified), the outcome in the experiment with Rattus norvegicus [3] was inactive. Moreover, the inhibition in [5] was determined as 89%.
On to `O=C1c2cccc(Br)c2C(=O)N1CCCCn1ccnc1`, for which the result in the experiment with Rattus norvegicus [6] was Active. The same compound gave a pIC50 at Thromboxane-A synthase [4] of 6.00. Further, the inhibition in experiment [5] amounted to 100%.
`Cc1cccc2c1C(=O)N(CCCn1ccnc1)C2=O` gave a pIC50 against Thromboxane-A synthase [7] of 5.40. In addition, the outcome with Rattus norvegicus [8] was inactive. The compound also displayed an inhibition in [2] of 100%.
Turning to `O=C1c2ccc(Cl)c(Cl)c2C(=O)N1CCCCn1ccnc1`, the outcome in the experiment with Rattus norvegicus [3] was inactive. The inhibition in experiment [5] came to 100%.
Regarding `O=C1c2ccccc2C(=O)N1CCCCCn1cncn1`, in the experiment on Rattus norvegicus [9], the result was Active. The compound also showed an inhibition in experiment [2] of 79%.
Regarding `O=C1c2ccc(Cl)c(Cl)c2C(=O)N1CCCn1cncn1`, the result in the experiment with Rattus norvegicus [3] was inactive. The compound also returned an inhibition in experiment [5] of 73%.
Take `O=C1c2ccccc2C(=O)N1CCCCCCCCn1ccnc1`: the result with Rattus norvegicus [3] was inactive. At Thromboxane-A synthase [4], this compound had a pIC50 of 6.70. In addition, the inhibition in experiment [5] amounted to 100%.
For the compound `O=C1c2ccccc2C(=O)N1CCCn1cncn1`, the outcome in the experiment on Rattus norvegicus [9] was Active. The compound further showed an inhibition in experiment [2] of 64%.
For `O=C1c2ccccc2C(=O)N1CCn1ccnc1`, in that order: “Active” and 20%.
Regarding `Cc1cccc2c1C(=O)N(CCCCn1ccnc1)C2=O`, the result in the experiment on Rattus norvegicus [9] was Active. This compound showed a pIC50 at Thromboxane-A synthase [7] of 5.70. Besides, the inhibition in [2] turned out to be 100%.
For `O=C1c2ccccc2C(=O)N1CCCCn1ccnc1`, in that order: “Active”, 5.70 and 99%.
For the compound `O=C1c2ccccc2C(=O)N1CC#CCn1ccnc1`, the outcome in the experiment on Rattus norvegicus [6] was Active. In experiment [5], this compound had an inhibition of 100%.
As to `O=C1c2ccccc2C(=O)N1CCCCn1ccnc1-c1ccccc1`, the outcome in the experiment with Rattus norvegicus [8] was inactive. This compound showed an inhibition in experiment [2] of 57%.
Consider `Cc1nccn1CCCN1C(=O)c2ccccc2C1=O`, for which, in the experiment with Rattus norvegicus [1], the result was inactive. Besides, the inhibition in [2] stood at 36%.
The like results for `CCc1nccn1CCCN1C(=O)c2ccccc2C1=O` were, in that order, “inactive” and 0%.
Consider `O=C1c2cccc(Br)c2C(=O)N1CCCn1cncn1`, for which the result in the experiment with Rattus norvegicus [3] was inactive. This compound displayed an inhibition in experiment [5] of 76%.
Consider `O=C1c2ccccc2C(=O)N1CCCCCn1ccnc1`, for which, in the experiment with Rattus norvegicus [9], the result was Active. On Thromboxane-A synthase [7], this compound had a pIC50 of 5.22. Further, the inhibition in [2] was determined as 92%.
`O=C1c2cccc(Cl)c2C(=O)N1CCCCn1ccnc1`: the outcome in the experiment on Rattus norvegicus [6] was Active. Besides, the inhibition in [5] worked out at 100%.
In experiment [2], `CC(CCn1ccnc1)N1C(=O)c2ccccc2C1=O` (stereo unspecified) registered an inhibition of 94%. For the same compound, the outcome in the experiment on Rattus norvegicus [10] was Active.
`O=C1c2ccccc2C(=O)N1C/C=C/Cn1ccnc1`: in the experiment on Rattus norvegicus [9], the outcome was Active. In [2], this compound registered an inhibition of 85%.
Take `CC(CCn1cncn1)N1C(=O)c2ccccc2C1=O` (stereo unspecified): the outcome in the experiment on Rattus norvegicus [11] was inactive. Further, in [2], the inhibition was 47%.
For `O=C1c2ccccc2C(=O)N1CCCCCCCCCCn1ccnc1`, the outcome in the experiment with Rattus norvegicus [3] was inactive. Further, at Thromboxane-A synthase [4], the pIC50 was 7.00. Further, the inhibition in experiment [5] came to 92%.
With `O=C1c2ccccc2C(=O)N1CCCCCCn1ccnc1`, the result with Rattus norvegicus [6] was Active. Moreover, the pIC50 against Thromboxane-A synthase [4] is 5.82. The compound further gave an inhibition in experiment [5] of 100%.
Consider `CCc1nccn1CCCCN1C(=O)c2ccccc2C1=O`, for which the outcome in the experiment with Rattus norvegicus [1] was inactive. For the same compound, the inhibition in experiment [2] was found to be 65%.
Turning to `O=C1c2cccc(Cl)c2C(=O)N1CCCn1ccnc1`, in the experiment with Rattus norvegicus [6], the result was Active. Besides, the inhibition in [5] came to 92%.
On to `O=C1c2ccccc2C(=O)N1CCCn1ccnc1`, for which the result in the experiment on Rattus norvegicus [9] was Active. Moreover, the pIC50 on Thromboxane-A synthase [7] is 5.30. The same compound had an inhibition in experiment [2] of 94%.
Take `O=C1c2ccccc2C(=O)N1CCn1cncn1`: in the experiment on Rattus norvegicus [12], the result was Active. The same compound displayed an inhibition in experiment [2] of 0%.
Regarding `O=C1c2ccccc2C(=O)N1CCCCn1cncn1`, in experiment [2], the inhibition turned out to be 70%.
Take `O=C1c2cccc(Br)c2C(=O)N1CCCCCn1ccnc1`: in the experiment on Rattus norvegicus [3], the result was inactive. Besides, the pIC50 at Thromboxane-A synthase [4] was 6.22. For the same compound, the inhibition in [5] turned out to be 87%.
As to `Cc1nccn1CCCCN1C(=O)c2ccccc2C1=O`, the outcome in the experiment with Rattus norvegicus [11] was inactive. Besides, the inhibition in experiment [2] is 22%.
For the compound `Cc1cn(CCCCN2C(=O)c3ccccc3C2=O)cn1`, the result in the experiment with Rattus norvegicus [8] was inactive. For the same compound, in experiment [2], the inhibition was 86%.
